Data taken from ChEMBL document CHEMBL3600321, “Synthesis and antifungal evaluation of head-to-head and head-to-tail bisamidine compounds” (Bioorg Med Chem, 2015).
Converted amounts (≈) assume the structure as drawn.

Key:
Cryptococcus neoformans = assay: Antifungal activity against Cryptococcus neoformans Cn18 (Serotype C) WTBF-106 by microbroth dilution method; assay type: functional
In short: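 Microbroth dilution per the CLSI protocol, run in Sabouraud Dextrose Broth in place of RPMI. MIC values are geometric means of three independent assays.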

Nakaseomyces glabratus = assay: Antifungal activity against Candida glabrata ATCC 90030 WTBF-86 by microbroth dilution method; assay type: functional
In short: (§1)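 CLSI microbroth dilution in RPMI 1640 with L-glutamine. MIC values are geometric means of three independent assays.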

Candida albicans [1] = assay: Antifungal activity against Candida albicans WTBF-50 by microbroth dilution method; assay type: functional; in short: as §1
[2] = Metabolic stability in liver microsomes (unknown origin); assay type: ADME
Pichia kudriavzevii = assay: Antifungal activity against Candida krusei WTBF-51 by microbroth dilution method; assay type: functional
HeLa = assay: Cytotoxicity against human HeLa cells assessed as cell viability after 72 hrs by MTS assay; assay type: cell-based
Candida parapsilosis = assay: Antifungal activity against Candida parapsilosis ATCC 90018 WTBF-88 by microbroth dilution method; assay type: functional; settings: Lodderomyces parapsilosis; in short: as §1
Candida albicans [3] = assay: Fungicidal activity against Candida albicans WTBF-50 assessed as inhibition of cell wall biosynthesis after 90 mins by [3H]-glucosamine incorporation assay; assay type: functional, organism-based
In short: (§2)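 C. albicans was grown in RPMI at 37 °C to OD600 of about 1, then mixed with 2-fold serial dilutions of compound and one 3H precursor at 10 μCi/ml final. Incubation ran 90 min at 37 °C, about one doubling. TCA precipitate was filter-collected and scintillation-counted. Each concentration was tested in triplicate. Incorporation relative to untreated control was fitted with a four-parameter curve to give the IC50.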

Candida albicans [4] = assay: Fungicidal activity against Candida albicans WTBF-50 assessed as inhibition of DNA and RNA biosynthesis after 90 mins by [3H]-adenine incorporation assay; assay type: functional, organism-based; in short: as §2
Candida albicans [5] = assay: Fungicidal activity against Candida albicans WTBF-50 assessed as inhibition of protein biosynthesis after 90 mins by [3H]-leucine incorporation assay; assay type: functional, organism-based; in short: as §2
Candida albicans [6] = assay: Fungicidal activity against Candida albicans WTBF-50 assessed as inhibition of RNA biosynthesis after 90 mins by [3H]-uridine incorporation assay; assay type: functional, organism-based; in short: as §2
Candida albicans [7] = assay: Fungicidal activity against Candida albicans WTBF-50 assessed as inhibition of lipid biosynthesis after 90 mins by [3H]-acetate incorporation assay; assay type: functional, organism-based; in short: as §2

| SMILES | MIC (Cryptococcus neoformans) [mg/L] | MIC (Nakaseomyces glabratus) [mg/L] | MIC (Candida albicans [1]) [mg/L] | Stability [2] | MIC (Pichia kudriavzevii) [mg/L] | CC50 (HeLa) [mg/L] | MIC (Candida parapsilosis) [mg/L] | IC50 (Candida albicans [3]) [mg/L] | IC50 (Candida albicans [4]) [mg/L] | IC50 (Candida albicans [5]) [mg/L] | IC50 (Candida albicans [6]) [mg/L] | IC50 (Candida albicans [7]) [mg/L] |
| --- | --- | --- | --- | --- | --- | --- | --- | --- | --- | --- | --- | --- |
| O=C(O)C(F)(F)F.c1cc2cc(-c3ccc(-c4cn5ccc(C6=NCCCN6)cc5n4)cc3)[nH]c2cc1C1=NCCCN1 | 1 | 4 | 4 | Stable | 6.35 | 20.9 | 0.5 | – | – | – | – | – |
| N=C(NCCO)c1ccc2cc(-c3ccc(-c4cc5ccc(C(=N)NCCO)cc5[nH]4)cc3)[nH]c2c1.O=C(O)C(F)(F)F | 1.97 | 0.13 | 0.25 | Stable | 1.59 | 14 | 0.25 | – | – | – | – | – |
| Cl.N=C(N)c1ccc2cc(-c3ccc(-c4cc5ccc(C(=N)N)cc5[nH]4)cc3)[nH]c2c1 | 3.13 | 4 | 16 | Stable | 2 | 7 | 2 | – | – | – | – | – |
| CC(=O)O.c1cn2cc(-c3ccc(-c4ccc5cc(C6=NCCCN6)[nH]c5c4)cc3)nc2cc1C1=NCCCN1 | 1 | 32 | 16 | Stable | 16 | 20.7 | 8 | – | – | – | – | – |
| CN(C)CCNC(=N)c1ccc2cc(-c3ccc(-c4cc5ccc(C(=N)NCCN(C)C)cc5[nH]4)cc3)[nH]c2c1.O=C(O)C(F)(F)F | 1.97 | 0.63 | 1 | Stable | 1 | 5.5 | 0.5 | – | – | – | – | – |
| CC(=O)O.c1cc2cc(-c3ccc(-c4ccc5nc(C6=NCCCN6)cn5c4)cc3)oc2cc1C1=NCCCN1 | 1 | 1 | 4 | Stable | 8 | 20.7 | 0.79 | – | – | – | – | – |
| O=C(O)C(F)(F)F.c1cc2cc(-c3ccc(-c4nc5ccc(C6=NCCCN6)cc5[nH]4)cc3)[nH]c2cc1C1=NCCCN1 | 0.5 | 0.13 | 0.4 | Stable | 1 | 14.1 | 0.16 | – | – | – | – | – |
| COCCNC(=N)c1ccc2cc(-c3ccc(-c4cc5ccc(C(=N)NCCOC)cc5[nH]4)cc3)[nH]c2c1.O=C(O)C(F)(F)F | 1.1 | 0.5 | 0.79 | Stable | 1 | 3.5 | 0.79 | – | – | – | – | – |
| CC(=O)O.c1cn2cc(-c3ccc(-c4ccc5cc(C6=NCCCN6)oc5c4)cc3)nc2cc1C1=NCCCN1 | 3.94 | 1.59 | 8 | Stable | 8 | 32.5 | 2.52 | – | – | – | – | – |
| N=C(NCCN1CCOCC1)c1ccc2cc(-c3ccc(-c4cc5ccc(C(=N)NCCN6CCOCC6)cc5[nH]4)cc3)[nH]c2c1.O=C(O)C(F)(F)F | 2.48 | 2 | 2.52 | Stable | 2 | 24.9 | 2 | – | – | – | – | – |
| O=C(O)C(F)(F)F.c1cc2cc(CCc3cc4ccc(C5=NCCCN5)cc4[nH]3)[nH]c2cc1C1=NCCCN1 | 1 | 1 | 3.17 | Stable | 8 | 24.6 | 2 | – | – | – | – | – |
| O=C(O)C(F)(F)F.c1cc2cc(-c3ccc(-c4cn5cc(C6=NCCCN6)ccc5n4)cc3)[nH]c2cc1C1=NCCCN1 | 3.13 | 0.25 | 0.63 | Stable | 4 | 19.7 | 0.25 | – | – | – | – | – |
| CC(=O)O.c1cc2cc(-c3ccc4cc(C5=NCCCN5)[nH]c4c3)sc2cc1C1=NCCCN1 | 4 | 5.04 | 3.17 | Stable | 16 | 27.5 | 2 | – | – | – | – | – |
| CC(=O)O.c1cc2cc(-c3ccc4oc(C5=NCCCN5)cc4c3)[nH]c2cc1C1=NCCCN1 | 1 | 1 | 0.4 | Stable | 4 | 50.5 | 0.5 | – | – | – | – | – |
| FC1CN=C(c2ccc3cc(-c4ccc(-c5cc6ccc(C7=NCC(F)CN7)cc6[nH]5)cc4)[nH]c3c2)NC1.O=C(O)C(F)(F)F (centres undefined) | 0.25 | 0.13 | 0.5 | Stable | 0.25 | 13.9 | 0.25 | – | – | – | – | – |
| Brc1c(-c2ccc(-c3[nH]c4cc(C5=NCCCN5)ccc4c3Br)cc2)[nH]c2cc(C3=NCCCN3)ccc12.O=C(O)C(F)(F)F | 0.78 | 0.5 | 0.63 | Stable | 0.5 | 0.5 | 0.5 | – | – | – | – | – |
| O=C(O)C(F)(F)F.OC1CN=C(c2ccc3cc(-c4ccc(-c5cc6ccc(C7=NCC(O)CN7)cc6[nH]5)cc4)[nH]c3c2)NC1 (centres undefined) | 0.06 | 0.16 | 0.5 | Stable | 12.7 | > 80 | 0.31 | – | – | – | – | – |
| N=C(N)c1ccc(OCCCCCOc2ccc(C(=N)N)cc2)cc1 [PENTAMIDINE] | ≥ 100 | 3.13 (≈ 9.19 µM) | 25 (≈ 73.4 µM) | – | 19.8 (≈ 58.2 µM) | – | 12.5 (≈ 36.7 µM) | > 25 | 0.19 (≈ 0.558 µM) | > 25 | 12.2 (≈ 35.8 µM) | > 25 |
| CC(=O)O.c1cc2cc(-c3cnc(-c4cc5ccc(C6=NCCCN6)cc5[nH]4)nc3)[nH]c2cc1C1=NCCCN1 | 1.24 | ≤ 0.03 | 0.31 | Stable | 0.25 | 25.5 | 0.13 | – | – | – | – | – |
| CC1CN=C(c2ccc3cc(-c4ccc(-c5cc6ccc(C7=NCC(C)CN7)cc6[nH]5)cc4)[nH]c3c2)NC1.O=C(O)C(F)(F)F (centres undefined) | 0.25 | 0.13 | 0.5 | Stable | 0.5 | 5.8 | 0.25 | – | – | – | – | – |
| CC1(C)CN=C(c2ccc3cc(-c4ccc(-c5cc6ccc(C7=NCC(C)(C)CN7)cc6[nH]5)cc4)[nH]c3c2)NC1.O=C(O)C(F)(F)F | 3.13 | 2 | 4 | Stable | 4 | 8 | 8 | – | – | – | – | – |
| CC(C)NC(=N)c1ccc2cc(-c3ccc(-c4cc5ccc(C(=N)NC(C)C)cc5[nH]4)cc3)[nH]c2c1.O=C(O)C(F)(F)F | 1.56 | 0.2 | 0.5 | Stable | 0.4 | 3.5 | 0.25 | – | – | – | – | – |
| Clc1c(-c2ccc(-c3[nH]c4cc(C5=NCCCN5)ccc4c3Cl)cc2)[nH]c2cc(C3=NCCCN3)ccc12.O=C(O)C(F)(F)F | 0.78 | 0.25 | 0.4 | Stable | 0.25 | 0.65 | 0.25 | – | – | – | – | – |
| CC(=O)O.c1cc2cc(-c3cnc(-c4cc5ccc(C6=NCCCN6)cc5o4)cn3)oc2cc1C1=NCCCN1 | 3.13 | 16 | 20.2 | Stable | 20.2 | > 80 | 2 | – | – | – | – | – |
| CC(=O)O.c1cc2cc(-c3ccc(-c4cc5ccc(C6=NCCCN6)cc5o4)cc3)[nH]c2cc1C1=NCCCN1 | 0.25 | 0.16 | 0.5 | Stable | 1 | 4.7 | 0.25 | – | – | – | – | – |
| CC1CNC(c2ccc3cc(-c4ccc(-c5cc6ccc(C7=NC(C)CN7)cc6[nH]5)cc4)[nH]c3c2)=N1.O=C(O)C(F)(F)F (centres undefined) | 0.25 | 0.25 | 0.79 | Stable | 0.79 | 66.5 | 0.4 | – | – | – | – | – |
| CC(=O)O.c1cc2nc(-c3ccc(-c4ccc5cc(C6=NCCCN6)oc5c4)cc3)cn2cc1C1=NCCCN1 | 2 | 0.31 | 2 | Stable | 8 | 25.5 | 2 | – | – | – | – | – |
| CN1CCCN=C1c1ccc2cc(-c3ccc(-c4cc5ccc(C6=NCCCN6C)cc5[nH]4)cc3)[nH]c2c1 | 1.97 (≈ 3.93 µM) | 1.26 (≈ 2.52 µM) | 1.59 (≈ 3.18 µM) | Stable | 4 (≈ 7.99 µM) | 4.7 (≈ 9.39 µM) | 1 (≈ 2 µM) | – | – | – | – | – |
